pIC50: −log10 of the molar value.
Assays:
CCRF-CEM [1] = assay: Selectivity ratio of IC50 for human CEM/ADR5000 cells to IC50 for human CCRF-CEM cells; format: functional
[2] = Cytotoxicity against human CEM/ADR5000 by CCK-8 assay; format: functional
In short: (§1)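 CCRF-CEM or P-glycoprotein-overexpressing CEM/ADR5000 leukemia cells in RPMI1640. CEM/ADR5000 maintained by treatment with 5000 ng/mL doxorubicin every other week for three days. Viability by CCK-8: reagent added, 3 h at 37 °C, absorbance 450 nm. IC50 from dose–response curves. At least two independent experiments, each with 6 parallel measurements (12 values per concentration), mean ± SEM.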

CCRF-CEM [3] = assay: Cytotoxicity against human CCRF-CEM cells by CCK-8 assay; format: functional, cell-based; in short: as §1

Row | Compound | Ratio IC50 (CCRF-CEM [1]) | pIC50 [2] | pIC50 (CCRF-CEM [3])
1 | C[C@H]1[C@H](OC(=O)CCC(=O)NCCCNC(=O)CCC(=O)O[C@@H]2O[C@@H]3O[C@@]4(C)CC[C@H]5[C@H](C)CC[C@@H]([C@H]2C)[C@@]35OO4)O[C@@H]2O[C@@]3(C)CC[C@H]4[C@H](C)CC[C@@H]1[C@@]24OO3 | 0.17 | 6.70 | –
2 | C[C@H]1[C@H](OC(=O)CCC(=O)NCC(O)CNC(=O)CCC(=O)O[C@@H]2O[C@@H]3O[C@@]4(C)CC[C@H]5[C@H](C)CC[C@@H]([C@H]2C)[C@@]35OO4)O[C@@H]2O[C@@]3(C)CC[C@H]4[C@H](C)CC[C@@H]1[C@@]24OO3 (some centres not stated) | 0.56 | 5.92 | 5.67
3 | C[C@H]1[C@H](OC(=O)CCC(=O)NCc2cccc(CNC(=O)CCC(=O)O[C@@H]3O[C@@H]4O[C@@]5(C)CC[C@H]6[C@H](C)CC[C@@H]([C@H]3C)[C@@]46OO5)c2)O[C@@H]2O[C@@]3(C)CC[C@H]4[C@H](C)CC[C@@H]1[C@@]24OO3 | 0.94 | 5.82 | 5.80
4 | C[C@H]1[C@H](OC(=O)CCC(=O)NCCCCCCCCNC(=O)CCC(=O)O[C@@H]2O[C@@H]3O[C@@]4(C)CC[C@H]5[C@H](C)CC[C@@H]([C@H]2C)[C@@]35OO4)O[C@@H]2O[C@@]3(C)CC[C@H]4[C@H](C)CC[C@@H]1[C@@]24OO3 | 1.03 | 5.52 | 5.53
5 | C[C@@H]1CC[C@H]2[C@@H](C)C(=O)O[C@@H]3O[C@@]4(C)CC[C@@H]1[C@]32OO4 [ARTEMISININ] | 0.73 | – | –
6 | C[C@H]1[C@H](OC(=O)CCC(=O)O)O[C@@H]2O[C@@]3(C)CC[C@H]4[C@H](C)CC[C@@H]1[C@@]24OO3 [ARTESUNATE] | 0.67 | 5.92 | –
7 | COc1cccc2c1C(=O)c1c(O)c3c(c(O)c1C2=O)C[C@@](O)(C(=O)CO)C[C@@H]3O[C@H]1C[C@H](N)[C@H](O)[C@H](C)O1 [DOXORUBICIN] | >140 | < 5.28 | 7.43

— ChEMBL document CHEMBL2086346, “New artesunic acid homodimers: potent reversal agents of multidrug resistance in leukemia cells” (Bioorg Med Chem, 2012)
